Data from ChEMBL document CHEMBL1287747, “Highly active antimycobacterial derivatives of benzoxazine” (2010).
Converted amounts (≈) assume the structure as drawn.

How the values were obtained:
Format in all cases: functional
[1] = tested on: Mycobacterium tuberculosis; assay: Antimycobacterial activity against Mycobacterium tuberculosis CNCTC My 331/88 after 14 days by microdilution method; conditions: CNCTC My 331/88, 336 h
How it was run: (§1)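 Strains from the Czech National Collection of Type Cultures, tested by dilution micromethod in Šula semisynthetic medium. Incubated at 37 °C and read at 14 and 21 days. MIC is the lowest concentration inhibiting growth.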

Mycobacterium avium [2] = assay: Antimycobacterial activity against Mycobacterium avium CNCTC My 330/88 after 14 days by microdilution method; conditions: CNCTC My 330/88, 336 h; how it was run: as §1
Mycobacterium kansasii [3] = assay: Antimycobacterial activity against Mycobacterium kansasii CNCTC My 235/80 after 21 days by microdilution method; conditions: CNCTC My 235/80, 504 h; how it was run: as §1
Mycobacterium kansasii [4] = assay: Antimycobacterial activity against Mycobacterium kansasii CNCTC My 235/80 after 14 days by microdilution method; conditions: CNCTC My 235/80, 336 h; how it was run: as §1
[5] = tested on: Mycobacterium tuberculosis; assay: Antimycobacterial activity against Mycobacterium tuberculosis CNCTC My 331/88 after 21 days by microdilution method; conditions: CNCTC My 331/88, 504 h; how it was run: as §1
Mycobacterium kansasii [6] = assay: Antimycobacterial activity against Mycobacterium kansasii 6509/96 after 14 days by microdilution method; conditions: 6509/96, 336 h
How it was run: (§2)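 Clinical isolate that, unlike the standard strain, is not isoniazid-resistant. Tested by dilution micromethod in Šula semisynthetic medium, with compounds added in DMSO at final 1000 down to 0.25 µmol/L in twofold steps. Löwenstein-Jensen plate used as inoculum sterility and growth control. Incubated at 37 °C and read at 14 and 21 days. MIC is the lowest concentration inhibiting growth.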

Mycobacterium kansasii [7] = assay: Antimycobacterial activity against Mycobacterium kansasii 6509/96 after 21 days by microdilution method; conditions: 6509/96, 504 h; how it was run: as §2
Mycobacterium avium [8] = assay: Antimycobacterial activity against Mycobacterium avium CNCTC My 330/88 after 21 days by microdilution method; conditions: CNCTC My 330/88, 504 h; how it was run: as §1

| SMILES | MIC [1] [µM] | MIC (Mycobacterium avium [2]) [µM] | MIC (Mycobacterium kansasii [3]) [µM] | MIC (Mycobacterium kansasii [4]) [µM] | MIC [5] [µM] | MIC (Mycobacterium kansasii [6]) [µM] | MIC (Mycobacterium kansasii [7]) [µM] | MIC (Mycobacterium avium [8]) [µM] |
| --- | --- | --- | --- | --- | --- | --- | --- | --- |
| Cc1ccc(-n2c(=S)oc3ccc(Br)cc3c2=S)cc1 | 0.5 (≈ 0.182 µg/mL) | 15 (≈ 5.46 µg/mL) | 4 (≈ 1.46 µg/mL) | 4 (≈ 1.46 µg/mL) | 1 (≈ 0.364 µg/mL) | 4 (≈ 1.46 µg/mL) | 4 (≈ 1.46 µg/mL) | 30 (≈ 10.9 µg/mL) |
| Cc1ccc2c(=S)n(-c3ccc(C(C)C)cc3)c(=S)oc2c1 | 0.5 (≈ 0.164 µg/mL) | 0.5 (≈ 0.164 µg/mL) | 4 (≈ 1.31 µg/mL) | 2 (≈ 0.655 µg/mL) | 1 (≈ 0.327 µg/mL) | 1 (≈ 0.327 µg/mL) | 2 (≈ 0.655 µg/mL) | 0.5 (≈ 0.164 µg/mL) |
| CCC(C)c1ccc(-n2c(=S)oc3ccc(Br)cc3c2=S)cc1 (centres undefined) | 1 (≈ 0.406 µg/mL) | 32 (≈ 13 µg/mL) | 8 (≈ 3.25 µg/mL) | 4 (≈ 1.63 µg/mL) | 2 (≈ 0.813 µg/mL) | 2 (≈ 0.813 µg/mL) | 4 (≈ 1.63 µg/mL) | 32 (≈ 13 µg/mL) |
| CCC(C)c1ccc(-n2c(=S)oc3ccc(Cl)cc3c2=S)cc1 (centres undefined) | 1 (≈ 0.362 µg/mL) | 16 (≈ 5.79 µg/mL) | 16 (≈ 5.79 µg/mL) | 8 (≈ 2.9 µg/mL) | 2 (≈ 0.724 µg/mL) | 4 (≈ 1.45 µg/mL) | 8 (≈ 2.9 µg/mL) | 32 (≈ 11.6 µg/mL) |
| CCC(C)c1ccc(-n2c(=S)oc3cc(Cl)ccc3c2=S)cc1 (centres undefined) | 1 (≈ 0.362 µg/mL) | 4 (≈ 1.45 µg/mL) | 8 (≈ 2.9 µg/mL) | 4 (≈ 1.45 µg/mL) | 1 (≈ 0.362 µg/mL) | 1 (≈ 0.362 µg/mL) | 2 (≈ 0.724 µg/mL) | 8 (≈ 2.9 µg/mL) |
| CCCCc1ccc(-n2c(=S)oc3ccc(Cl)cc3c2=S)cc1 | 2 (≈ 0.724 µg/mL) | 8 (≈ 2.9 µg/mL) | 8 (≈ 2.9 µg/mL) | 8 (≈ 2.9 µg/mL) | 4 (≈ 1.45 µg/mL) | 8 (≈ 2.9 µg/mL) | 8 (≈ 2.9 µg/mL) | 16 (≈ 5.79 µg/mL) |
| CC(C)c1ccc(-n2c(=O)oc3ccc(Br)cc3c2=O)cc1 | 2 (≈ 0.72 µg/mL) | 8 (≈ 2.88 µg/mL) | 8 (≈ 2.88 µg/mL) | 8 (≈ 2.88 µg/mL) | 4 (≈ 1.44 µg/mL) | 4 (≈ 1.44 µg/mL) | 8 (≈ 2.88 µg/mL) | 16 (≈ 5.76 µg/mL) |
| CC(C)c1ccc(-n2c(=O)oc3ccc(Cl)cc3c2=O)cc1 | 4 (≈ 1.26 µg/mL) | 32 (≈ 10.1 µg/mL) | 16 (≈ 5.05 µg/mL) | 8 (≈ 2.53 µg/mL) | 8 (≈ 2.53 µg/mL) | 8 (≈ 2.53 µg/mL) | 16 (≈ 5.05 µg/mL) | 32 (≈ 10.1 µg/mL) |
| CC(C)c1ccc(-n2c(=O)oc3cc(Cl)ccc3c2=O)cc1 | 4 (≈ 1.26 µg/mL) | 8 (≈ 2.53 µg/mL) | 16 (≈ 5.05 µg/mL) | 8 (≈ 2.53 µg/mL) | 4 (≈ 1.26 µg/mL) | 8 (≈ 2.53 µg/mL) | 8 (≈ 2.53 µg/mL) | 16 (≈ 5.05 µg/mL) |
| CC(C)(C)c1ccc(-n2c(=S)oc3cc(Cl)ccc3c2=S)cc1 | 0.5 (≈ 0.181 µg/mL) | 2 (≈ 0.724 µg/mL) | 4 (≈ 1.45 µg/mL) | 2 (≈ 0.724 µg/mL) | 0.5 (≈ 0.181 µg/mL) | 2 (≈ 0.724 µg/mL) | 4 (≈ 1.45 µg/mL) | 4 (≈ 1.45 µg/mL) |
| CC(C)(C)c1ccc(-n2c(=S)oc3ccc(F)cc3c2=S)cc1 | 0.5 (≈ 0.173 µg/mL) | 0.5 (≈ 0.173 µg/mL) | 8 (≈ 2.76 µg/mL) | 8 (≈ 2.76 µg/mL) | 0.5 (≈ 0.173 µg/mL) | 4 (≈ 1.38 µg/mL) | 8 (≈ 2.76 µg/mL) | 1 (≈ 0.345 µg/mL) |
| CCC(C)c1ccc(-n2c(=O)oc3ccc(Br)cc3c2=O)cc1 (centres undefined) | 4 (≈ 1.5 µg/mL) | 16 (≈ 5.99 µg/mL) | 8 (≈ 2.99 µg/mL) | 8 (≈ 2.99 µg/mL) | 8 (≈ 2.99 µg/mL) | 8 (≈ 2.99 µg/mL) | 16 (≈ 5.99 µg/mL) | 32 (≈ 12 µg/mL) |
| CCC(C)c1ccc(-n2c(=O)oc3ccc(Cl)cc3c2=O)cc1 (centres undefined) | 4 (≈ 1.32 µg/mL) | 32 (≈ 10.6 µg/mL) | 16 (≈ 5.28 µg/mL) | 16 (≈ 5.28 µg/mL) | 8 (≈ 2.64 µg/mL) | 16 (≈ 5.28 µg/mL) | 16 (≈ 5.28 µg/mL) | 32 (≈ 10.6 µg/mL) |
